Assay results from ChEMBL document CHEMBL1145965, “4-Substituted 4-hydroxycyclohexa-2,5-dien-1-ones with selective activities against colon and renal cancer cell lines” (J Med Chem, 2003).

Tests used:
[1] = test system: HCT-116; experiment: In vitro lethal concentration against most sensitive colon HCT116 cell line; format: functional; conditions: Homo sapiens, read-out: LC50 (the source's name)
[2] = test system: NCI-H23; experiment: Concentration of compound that cause 50% cytotoxicity of NCI-H23 non small cell lung cancer cell line; format: functional; conditions: Homo sapiens, read-out: Log LC50 (the source's name) (converted)
Method in brief: (§1)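 NCI 60-cell-line panel screen. Each line was seeded in 96-well plates at a density set by its growth characteristics and incubated drug-free for 24 h. Test agents were then added at five 10-fold dilutions, with a top concentration of 100 μM.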

[3] = test system: SN12C; experiment: Concentration of compound that cause 50% cytotoxicity of SN12C renal cancer cell line; format: functional; conditions: Homo sapiens, read-out: Log LC50 (the source's name) (converted); method in brief: as §1
[4] = test system: SNB-75; experiment: Concentration of compound that cause 50% cytotoxicity of SNB-75 CNS cancer cell line; format: functional; conditions: Homo sapiens, read-out: Log LC50 (the source's name) (converted); method in brief: as §1
[5] = test system: SR; experiment: Concentration of compound that cause 50% cytotoxicity of SR leukemia cell line; format: functional; conditions: Homo sapiens, read-out: LC50 (the source's name); method in brief: as §1
[6] = test system: RXF 393; experiment: Concentration of compound that cause 50% cytotoxicity of RXF393 renal cancer cell line; format: functional; conditions: Homo sapiens, read-out: Log LC50 (the source's name) (converted); method in brief: as §1
[7] = test system: SK-MEL-5; experiment: Concentration of compound that cause 50% cytotoxicity of SK-MEL-5 melanoma cell line; format: functional; conditions: Homo sapiens, read-out: Log LC50 (the source's name) (converted); method in brief: as §1
[8] = test system: OVCAR-8; experiment: Concentration of compound that cause 50% cytotoxicity of OVCAR-8 ovarian cancer cell line; format: functional; conditions: Homo sapiens, read-out: Log LC50 (the source's name) (converted); method in brief: as §1
[9] = test system: COLO 205; experiment: Concentration of compound that cause 50% cytotoxicity of COLO 205 colon cancer cell line; format: functional; conditions: Homo sapiens, read-out: Log LC50 (the source's name) (converted); method in brief: as §1
[10] = test system: SF-268; experiment: Concentration of compound that cause 50% cytotoxicity of SF-268 CNS cancer cell line; format: functional; conditions: Homo sapiens, read-out: Log LC50 (the source's name) (converted); method in brief: as §1
[11] = test system: EKVX; experiment: Concentration of compound that cause 50% cytotoxicity of EKVX non small cell lung cancer cell line; format: functional; conditions: Homo sapiens, read-out: Log LC50 (the source's name) (converted); method in brief: as §1
[12] = test system: OVCAR-3; experiment: Concentration of compound that cause 50% cytotoxicity of OVCAR-3 ovarian cancer cell line; format: functional; conditions: Homo sapiens, read-out: Log LC50 (the source's name) (converted); method in brief: as §1
[13] = test system: Hs-578T; experiment: Concentration of compound that cause 50% cytotoxicity of Hs 578.T breast cancer cell line; format: functional; conditions: Homo sapiens, read-out: LC50 (the source's name); method in brief: as §1
[14] = Inhibitory activity against MDA-468 mammary carcinoma cell line; format: functional, cell-based, Homo sapiens; conditions: mda-mb-468
Method in brief: (§2)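 Cells grown in RPMI 1640 with 2 mM L-glutamine and 10% fetal calf serum, 37 °C, 5% CO2. Seeded at 5 × 10³ per well, 24 h adherence, then drug 0.1 nM–100 μM final (n = 8; DMSO stocks, dilutions in medium) for 72 h.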

[15] = test system: KM12; experiment: Concentration of compound that cause 50% cytotoxicity of KM12 colon cancer cell line; format: functional; conditions: Homo sapiens, read-out: Log LC50 (the source's name) (converted); method in brief: as §1
[16] = test system: UACC-62; experiment: Concentration of compound that cause 50% cytotoxicity of UACC-62 melanoma cell line; format: functional; conditions: Homo sapiens, read-out: Log LC50 (the source's name) (converted)
[17] = test system: A549; experiment: Concentration of compound that cause 50% cytotoxicity of A549/ATCC non small cell lung cancer cell line; format: functional; conditions: Homo sapiens, read-out: Log LC50 (the source's name) (converted); method in brief: as §1
[18] = test system: Panel NCI-60 (60 carcinoma cell lines); experiment: In vitro mean growth inhibitory activity against 60-cell panel; format: functional; conditions: Homo sapiens
[19] = test system: Panel NCI-60 (60 carcinoma cell lines); experiment: In vitro mean growth lethal concentration in renal subpanel against 60-cell panel; format: functional; conditions: Homo sapiens, read-out: Mean LC50
[20] = test system: MDA-MB-231; experiment: Concentration of compound that cause 50% cytotoxicity of MDA-MB-231/ATCC breast cancer cell line; format: functional; conditions: Homo sapiens, read-out: Log LC50 (the source's name) (converted); method in brief: as §1
[21] = test system: HCC 2998; experiment: Concentration of compound that cause 50% cytotoxicity of HCC2998 colon cancer cell line; format: functional; conditions: Homo sapiens, read-out: Log LC50 (the source's name) (converted); method in brief: as §1
[22] = test system: MCF7; experiment: Inhibitory activity against MCF-7 mammary carcinoma cell line; format: functional, cell-based; conditions: Homo sapiens; method in brief: as §2
[23] = test system: ACHN; experiment: Concentration of compound that cause 50% cytotoxicity of ACHN renal cancer cell line; format: functional; conditions: Homo sapiens, read-out: Log LC50 (the source's name) (converted); method in brief: as §1
[24] = test system: MDA-MB-435; experiment: Concentration of compound that cause 50% cytotoxicity of MDA-MB-435 breast cancer cell line; format: functional; conditions: Homo sapiens, read-out: Log LC50 (the source's name) (converted); method in brief: as §1
[25] = test system: MOLT-4; experiment: Concentration of compound that cause 50% cytotoxicity of MOLT-4 leukemia cell line; format: functional; conditions: Homo sapiens, read-out: LC50 (the source's name); method in brief: as §1
[26] = test system: UACC-257; experiment: Concentration of compound that cause 50% cytotoxicity of UACC-257 melanoma cell line; format: functional; conditions: Homo sapiens, read-out: Log LC50 (the source's name) (converted)
[27] = test system: K562; experiment: Concentration of compound that cause 50% cytotoxicity of K-562 leukemia cell line; format: functional; conditions: Homo sapiens, read-out: LC50 (the source's name); method in brief: as §1
[28] = test system: OVCAR-4; experiment: Concentration of compound that cause 50% cytotoxicity of OVCAR-4 ovarian cancer cell line; format: functional; conditions: Homo sapiens, read-out: Log LC50 (the source's name) (converted); method in brief: as §1
[29] = test system: UO-31; experiment: Concentration of compound that cause 50% cytotoxicity of UO-31 renal cancer cell line; format: functional; conditions: Homo sapiens, read-out: Log LC50 (the source's name) (converted)
[30] = test system: NCI-H460; experiment: Concentration of compound that cause 50% cytotoxicity of NCI-H460 non small cell lung cancer cell line; format: functional; conditions: Homo sapiens, read-out: Log LC50 (the source's name) (converted); method in brief: as §1
[31] = test system: OVCAR-5; experiment: Concentration of compound that cause 50% cytotoxicity of OVCAR-5 ovarian cancer cell line; format: functional; conditions: Homo sapiens, read-out: Log LC50 (the source's name) (converted); method in brief: as §1
[32] = test system: SK-OV-3; experiment: Concentration of compound that cause 50% cytotoxicity of SK-OV-3 ovarian cancer cell line; format: functional; conditions: Homo sapiens, read-out: Log LC50 (the source's name) (converted); method in brief: as §1

SMILES: O=C1C=CC(O)(c2nc3ccccc3s2)C=C1
- CC50 [1]: 0.43 µM
- CC50 [2]: 5.13 µM
- CC50 [3]: 1.45 µM
- CC50 [4]: 4.68 µM
- CC50 [5]: > 4 µM
- CC50 [6]: 0.575 µM
- CC50 [7]: 24 µM
- CC50 [8]: 5.01 µM
- CC50 [9]: 5.13 µM
- CC50 [10]: 6.31 µM
- CC50 [11]: 5.75 µM
- CC50 [12]: 2.88 µM
- CC50 [13]: > 4 µM
- IC50 [14]: 0.79 µM
- CC50 [15]: 4.37 µM
- CC50 [16]: 5.75 µM
- CC50 [17]: 43.7 µM
- GI50 [18]: 0.23 µM
- CC50 [19]: 1.57 µM
- CC50 [20]: 5.75 µM
- CC50 [21]: 0.977 µM
- IC50 [22]: 0.35 µM
- CC50 [23]: 2.75 µM
- CC50 [24]: 1.51 µM
- CC50 [25]: > 4 µM
- CC50 [26]: 9.77 µM
- CC50 [27]: > 4 µM
- CC50 [28]: 3.8 µM
- CC50 [29]: 0.955 µM
- CC50 [30]: 44.7 µM
- CC50 [31]: 1.86 µM
- CC50 [32]: 38 µM
